According to ChEMBL document CHEMBL4715825, “Synthesis and biological evaluations of marine oxohexadecenoic acids: PPARα/γ dual agonism and anti-diabetic target gene effects” (Eur J Med Chem, 2018):
The source made the active and inactive calls. The calls are words filed in the database; no cut-off is given here.

How the values were obtained:
SGBS [1] = assay: Effect on diabetic complication pathway in 8 day differentiated human SGBS cells assessed as downregulation of TNF signalling genes at 25 uM incubated for 8 days by Illumina sequencing method; assay type: functional, cell-based
Method in brief: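 SGBS cells were differentiated 4 days in Quickdiff supplemented with compound:BSA or rosiglitazone, then 4 days in 3FC. Total RNA was extracted, and strand-specific TruSeq libraries were sequenced on NextSeq 500 (2×75 bp paired-end). Reads were aligned to hg19 with Tophat/Bowtie and counted as RPKM by Cufflinks. Values are log2 fold over day 0 cells, grouped into KEGG gene sets (n = 2-4).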

[2] = molecular target: T1, Peroxisome proliferator-activated receptor gamma (Homo sapiens) (UniProt P37231); assay: Agonist activity at human PPARgamma in 8 day differentiated human SGBS cells assessed as decrease in TNF gene expression at 25 uM incubated for 24 hrs by SYBR-green based qPCR analysis; assay type: cell-based; conditions: filed as agonist
T1 sequence (whole entry): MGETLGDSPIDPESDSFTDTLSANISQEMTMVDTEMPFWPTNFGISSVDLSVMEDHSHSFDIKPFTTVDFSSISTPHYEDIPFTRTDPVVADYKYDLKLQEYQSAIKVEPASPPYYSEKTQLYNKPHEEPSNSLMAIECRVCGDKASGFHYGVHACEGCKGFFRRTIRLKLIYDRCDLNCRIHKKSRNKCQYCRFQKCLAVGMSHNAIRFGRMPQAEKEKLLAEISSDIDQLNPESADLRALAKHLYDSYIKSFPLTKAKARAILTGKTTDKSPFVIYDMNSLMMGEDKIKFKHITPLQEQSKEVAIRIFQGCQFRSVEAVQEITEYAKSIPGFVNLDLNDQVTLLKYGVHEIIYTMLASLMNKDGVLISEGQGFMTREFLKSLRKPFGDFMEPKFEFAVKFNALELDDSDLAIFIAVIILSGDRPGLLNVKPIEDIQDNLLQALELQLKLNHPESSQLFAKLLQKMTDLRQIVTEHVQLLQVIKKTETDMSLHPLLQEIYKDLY

[3] = molecular target: T2, Peroxisome proliferator-activated receptor alpha (Homo sapiens) (UniProt Q07869); assay: Agonist activity at human PPARalpha in 8 day differentiated human SGBS cells assessed as increase in CPT1A gene expression at 25 uM incubated for 24 hrs by SYBR-green based qPCR analysis; assay type: cell-based; conditions: filed as agonist
T2 sequence (whole entry): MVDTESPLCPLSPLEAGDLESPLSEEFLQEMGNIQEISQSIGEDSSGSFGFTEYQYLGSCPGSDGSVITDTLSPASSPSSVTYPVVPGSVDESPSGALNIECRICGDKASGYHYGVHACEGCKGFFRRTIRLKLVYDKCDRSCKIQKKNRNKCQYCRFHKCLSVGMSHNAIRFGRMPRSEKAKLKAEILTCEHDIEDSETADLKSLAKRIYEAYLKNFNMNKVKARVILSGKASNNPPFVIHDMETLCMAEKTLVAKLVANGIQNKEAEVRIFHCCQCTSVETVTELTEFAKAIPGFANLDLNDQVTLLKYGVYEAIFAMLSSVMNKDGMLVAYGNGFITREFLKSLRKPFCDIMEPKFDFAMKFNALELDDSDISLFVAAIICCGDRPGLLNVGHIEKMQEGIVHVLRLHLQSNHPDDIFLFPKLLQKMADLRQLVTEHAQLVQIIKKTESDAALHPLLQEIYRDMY
Method in brief: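 SGBS preadipocytes were seeded at passage P6-P8 and grown to confluence. They were differentiated for 4 days in Quickdiff (3FC plus dexamethasone, IBMX and rosiglitazone), then kept in 3FC with medium renewed every fourth day. On day 8, cells were stimulated for 24 h in 3FC with compound:BSA or rosiglitazone. SYBR-green qPCR used gene-specific primers. Data are mean ± SEM of three biological replicates in duplicate.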

[4] = molecular target: T2, Peroxisome proliferator-activated receptor alpha (Homo sapiens); assay: Agonist activity at human PPARalpha in human HuH-7 cells assessed as increase in CPT1A gene expression at 50 uM incubated for 24 hrs by SYBR-green based qPCR analysis; assay type: cell-based; conditions: filed as agonist
Method in brief: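 Cells were seeded at 2×10^5 per well and treated 24 h later with compound in DMSO (final 0.1%). The next day, cells were washed and scraped into RLT buffer. RNA was isolated, and target gene mRNA was quantified by SYBR-green qPCR with specific primers.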

[5] = Cytotoxicity against African green monkey COS-1 cells assessed as cell viability at EC50 concentration for PPAR activation assay by LDH assay; assay type: cell-based; conditions: chlorocebus aethiops, read-out: Activity
Method in brief: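 Assayed in the same COS-1 cultures as the Gal4-LBD PPAR reporter assays. Lactate dehydrogenase released into the medium was measured with a commercial kit per the maker's protocol. Absorbance was read at 492/750 nm.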

SGBS [6] = assay: Induction of adipogenesis in 8 day differentiated human SGBS cells assessed as upregulation of steroid biosynthesis genes at 25 uM incubated for 8 days by Illumina sequencing method; assay type: functional, cell-based
Method in brief: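 SGBS cells were differentiated for 8 days: Quickdiff for days 0-4 with 2 µM rosiglitazone or 25 µM oxo-fatty acid:BSA, then 3FC. Total RNA was extracted (RIN 9.80-10.00) and strand-specific TruSeq libraries were sequenced on NextSeq 500 (2×75 bp paired-end). Reads were aligned to hg19 and quantified as RPKM. Data were expressed as log2 fold over day-0 cells (n = 2-4) and grouped into KEGG gene sets.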

[7] = molecular target: T3, Oxysterols receptor LXR-alpha (Homo sapiens) (UniProt Q13133); assay: Agonist activity at recombinant human LXRalpha LBD (164 to 447 residues) expressed in African green monkey COS-1 cells at 25 to 50 uM incubated for 18 hrs by luciferase reporter gene assay; assay type: cell-based; conditions: dose 25-50 µM
T3 sequence (whole entry): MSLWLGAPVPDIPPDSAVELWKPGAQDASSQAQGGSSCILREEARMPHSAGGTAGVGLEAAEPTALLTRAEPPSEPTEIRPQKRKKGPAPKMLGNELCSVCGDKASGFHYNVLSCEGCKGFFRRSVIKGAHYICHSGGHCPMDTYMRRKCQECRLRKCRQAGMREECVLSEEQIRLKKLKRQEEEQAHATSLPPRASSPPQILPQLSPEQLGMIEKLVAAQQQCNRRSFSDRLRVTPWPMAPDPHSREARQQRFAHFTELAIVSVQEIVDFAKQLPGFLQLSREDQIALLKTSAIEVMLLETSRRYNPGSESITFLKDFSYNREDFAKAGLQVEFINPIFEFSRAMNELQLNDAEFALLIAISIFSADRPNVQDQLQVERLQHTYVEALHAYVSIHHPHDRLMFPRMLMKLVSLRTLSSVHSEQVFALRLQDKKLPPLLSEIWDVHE
Method in brief: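 Transient Gal4 one-hybrid assay in COS-1 cells (7×10^4 per well), transfected 24 h after seeding. Plasmids were Gal4-DBD fused to the human nuclear receptor LBD, a 5×UAS-SV40 luciferase reporter and pRL-CMV Renilla control. Ligand in DMSO (final 0.1%) was added 5 h post-transfection. Dual-luciferase activity was read after 18 h, expressed as RLU, from three biological replicates in quadruplicate.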

CCCCC/C=C/C(=O)CCCCCCCC(=O)O
Activity (SGBS [1]): Active
Activity [2]: Active
Activity [3]: Active
Activity [4]: Active
viability [5]: > 95%
Activity (SGBS [6]): Active
Activity [7]: inactive

CCCCCCCC(=O)/C=C/CCCCCC(=O)O
Activity (SGBS [1]): Active
Activity [2]: Active
Activity [3]: Active
Activity [4]: Active
viability [5]: > 95%
Activity (SGBS [6]): Active
Activity [7]: inactive
